Experimental data from PMC9170026 (Proceedings of the National Academy of Sciences of the …, 2022).
Like-named read-outs stand apart in the source and are kept apart here.

Columns and labels:
MAP3K1-WT–induced p-IKKβ = experiment: Western blot of MAP3K1-WT transfected HeLa cells; type: cell-based
[1] = system: TNF-α–induced MAP3K1-IKKβ–mediated NF-κB activation; type: cell-based; conditions: MAP3K1-WT transfected HeLa, TNF-α 20 ng/mL, 6 h
NF-κB pathway proteins = experiment: Western blot of NF-κB pathway proteins in MiaPaCa2 cells, 6 h; type: cell-based, human; conditions: MiaPaCa2, 6h, dose-response
IKKβ [2] = target: T1, IKKβ (Homo sapiens, UniProt O14920); experiment: 10-point dose-response IKKβ kinase activity assay; type: biochemical
T1 sequence (O14920 1-756): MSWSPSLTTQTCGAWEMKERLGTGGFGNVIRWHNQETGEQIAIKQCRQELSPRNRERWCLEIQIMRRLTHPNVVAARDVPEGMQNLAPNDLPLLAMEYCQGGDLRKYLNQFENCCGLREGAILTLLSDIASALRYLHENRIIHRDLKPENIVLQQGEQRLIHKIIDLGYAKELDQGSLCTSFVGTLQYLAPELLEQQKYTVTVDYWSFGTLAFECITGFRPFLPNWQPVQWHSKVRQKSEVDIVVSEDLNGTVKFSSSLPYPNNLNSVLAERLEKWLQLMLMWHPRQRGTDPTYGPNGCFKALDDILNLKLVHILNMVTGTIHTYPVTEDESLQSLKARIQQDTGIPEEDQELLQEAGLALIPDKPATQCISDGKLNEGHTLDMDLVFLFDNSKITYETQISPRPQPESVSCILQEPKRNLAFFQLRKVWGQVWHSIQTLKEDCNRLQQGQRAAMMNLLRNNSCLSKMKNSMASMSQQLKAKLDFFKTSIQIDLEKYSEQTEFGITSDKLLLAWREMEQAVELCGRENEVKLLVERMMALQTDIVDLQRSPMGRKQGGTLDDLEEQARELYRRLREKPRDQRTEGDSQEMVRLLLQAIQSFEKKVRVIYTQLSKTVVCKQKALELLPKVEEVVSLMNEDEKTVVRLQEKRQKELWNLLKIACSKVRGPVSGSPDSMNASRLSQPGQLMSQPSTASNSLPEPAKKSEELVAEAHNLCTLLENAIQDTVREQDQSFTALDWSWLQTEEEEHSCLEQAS

[3] = system: 328 kinase-associated peptides that correspond to 254 kinases; experiment: KiNativ kinome profiling dose-response in PANC1 lysate; type: binding; conditions: PANC1 cell lysates, 1.25-10 μM
Method in brief: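 KiNativ kinome profiling done as a dose-response in PANC1 cells. Test compound was used at 1.25, 2.5, 5, 7.5 and 10 μM. Each kinase inhibited was recorded at each concentration.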

[4] = Oral and intravenous dose pharmacokinetic studies in mice; conditions: mouse, in vivo
[5] = system: TNF-α–induced MAP3K1-IKKβ–mediated NF-κB activity; experiment: HeLa luciferase reporter under NF-κB response element; type: cell-based
p-IKKβ = p-IKKβ levels in MiaPaCa2 cells; type: cell-based; conditions: Homo sapiens, MIA PaCa-2, read-out: IC50 for reduction of p-IKKβ levels
[6] = system: T3M4 orthotopic pancreatic tumors; experiment: T3M4 orthotopic xenograft model; type: in vivo, athymic nude mice; conditions: 40 mg/kg, by mouth
[7] = Metabolic stability in human liver S9 fraction; type: in vitro ADME
IKKβ [8] = target: T1, IKKβ; experiment: KinomeSCAN binding to IKKβ
MAP3K12 = conditions: cited from earlier work
[9] = system: TNF-α–induced IKKβ-mediated NF-κB activation; experiment: Dual luciferase assay-based screen of quinoxaline analogs; type: cell-based; conditions: relative to parent analog / 13-197
Method in brief: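 Dual-luciferase NF-κB reporter screen of quinoxaline analogs against TNF-α–stimulated, IKKβ-mediated NF-κB activation. Two reference compounds, the parent quinoxaline and an allosteric IKKβ inhibitor, served as controls marking the ends of the activity range. n = 4, reported as average ± SEM. P values from a two-tailed Student's t test.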

## Cn1cc(-c2cnc3ccc(NC(=O)Nc4ccc(F)c(Br)c4)cc3n2)cn1 [39-100]
MAP3K1-WT–induced p-IKKβ
  MAP3K1-WT–induced p-IKKβ: inhibited
[1]
  inhibition of TNF-α–induced MAP3K1-IKKβ–mediated NF-κB activation: inhibited
NF-κB pathway proteins
  Bcl-xL levels: no change in Bcl-xL
  IκBα phosphorylation: inhibited IκBα phosphorylation in a dose-dependent manner
IKKβ [2]
  in vitro IKKβ enzymatic inhibition: inactive
[3]
  kinome selectivity: selectively inhibits MAP3K1
[4]
  improvement in oral bioavailability over 13-197: ~12 fold
[5]
  inhibition of TNF-α–induced NF-κB reporter activity: selectively inhibited
p-IKKβ
  IC50: 2300 ± 200 nM
[6]
  Ki67 and CD31+ tumor cells vs vehicle: reduced Ki67 and CD31^+ tumor cells
  p-IKKβ expression in tumors (IHC) vs vehicle: reduced expression of p-IKKβ
[7]
  improvement of t1/2 (stability) over 13-197: ~8 fold
[7]; 2h post-incubation
  major metabolites: demethylated, glucuronidated, and sulfated products
IKKβ [8]
  in vitro IKKβ binding: did not bind
IKKβ [8]; listed as IKAM-1
  in vitro IKKβ binding: inactive

## CC(C)n1nc(-c2cnc(N)c(OC(F)(F)F)c2)cc1C1[C@H]2CN(C3COC3)C[C@@H]12 (some centres unmarked) [DLK-In-1]
MAP3K12
  Ki: 3 nM

## Cn1cc(-c2cnc3ccc(NC(=O)Nc4ccc(Br)cc4)cc3n2)cn1 [analog 5]
[9]
  inhibition of TNF-α–induced IKKβ-mediated NF-κB activity (SAR screen): improved activity

## Cn1cc(-c2cnc3ccc(NC(=O)Nc4ccccc4Br)cc3n2)cn1 [analog 13]
[9]
  inhibition of TNF-α–induced IKKβ-mediated NF-κB activity (SAR screen): reduced the activity

## Cn1cc(-c2cnc3ccc(NC(=O)Nc4cccc(Br)c4)cc3n2)cn1 [compound 12]
NF-κB pathway proteins
  Bcl-xL levels: no change in Bcl-xL
  IκBα phosphorylation: inhibited IκBα phosphorylation in a dose-dependent manner
  Mcl-1 levels: robust reduction in Mcl-1 levels
[9]
  inhibition of TNF-α–induced IKKβ-mediated NF-κB activity (SAR screen): further improved the activity
[7]
  improvement of t1/2 (stability) over 13-197: four-fold better
